Here are results for eight molecules from ChEMBL document CHEMBL2034874, “5-acetyl-2-arylbenzimidazoles as antiviral agents. Part 4” (Eur J Med Chem, 2012).

The nature of data set [1]: Cytotoxicity against human MT4 cells after 96 hrs by MTT assay. Format: cell-based. The essentials:
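Exponentially growing MT-4 cells seeded at 1×10^5 cells/mL in RPMI-1640 with 10% FBS and incubated with serial compound dilutions at 37 °C and 5% CO2. Viability measured by MTT after 96 h. CC50 by linear regression against untreated controls.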
(In general: Tetrazolium dyes change colour on reduction, which living cells bring about.)

Data set [2] concerns Human immunodeficiency virus 1. The data set can be described thus: Antiviral activity against HIV1 3B infected in human MT4 cells assessed as inhibition of virus-induced cytopathogenicity after 4 days by MTT assay. The following applies: Human immunodeficiency virus 1, 3B, MT4, 96 h. It counts as functional, organism-based. The essentials:
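MT-4 cells (1×10^4/well) in RPMI with serial compound dilutions, infected with HIV-1 IIIB at 100 CCID50 (m.o.i. 0.01). Viability measured by MTT after 4 days at 37 °C. EC50 for 50% protection from cytopathogenicity obtained by linear regression against untreated controls.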

The nature of data set [3]: Cytotoxicity against MDBK cells after 48 to 96 hrs by MTT assay. Format: cell-based, Bos taurus. The following applies: cattle. The essentials: (§1)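 Mock-infected MDBK (6×10^5 cells/mL, MEM-E with 10% horse serum) or BHK (1×10^6 cells/mL, MEM-E with 10% FBS) cells incubated with serial compound dilutions at 37 °C and 5% CO2. Viability measured by MTT after 48–96 h. CC50 by linear regression against untreated controls.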

Data set [4] in a line: Antiviral activity against BVDV1 NADL ATCC VR-534 infected in MDBK cells assessed as inhibition of virus-induced cytopathogenicity after 3 to 4 days by MTT assay. It counts as functional, cell-based, Bovine viral diarrhea virus 1-NADL. Conditions: Bovine viral diarrhea virus isolates and strains, ATCC VR-534, MDBK. The essentials:
(§2)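 BHK (5×10^4/well) or MDBK (3×10^4/well) cells grown to confluent monolayers overnight, infected at m.o.i. 0.01 in maintenance MEM-Earl with 0.5% inactivated FBS. Serially diluted compounds added after 1 h. Viability read by MTT after 3–4 days at 37 °C. Values are expressed as % of untreated controls, and EC50 is derived by linear regression. Duplicate samples.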
A general note: Protection from cytopathic effect is a common read-out in antiviral testing.

Data set [5] is described as follows: Cytotoxicity against BHK21 cells by MTT assay. The following applies: hamster, BHK-21 cells. Format: cell-based, Mesocricetus auratus. The essentials: as §1
In another data set the test system is Yellow fever virus. The data set can be described thus: Antiviral activity against Yellow fever virus 17D infected in BHK21 cells assessed as inhibition of virus-induced cytopathogenicity after 3 to 4 days by MTT assay. Format: functional, cell-based. The following applies: BHK-21.
Data set [6] in a line: Cytotoxicity against african green monkey Vero 76 cells after 48 to 96 hrs by MTT assay. It counts as cell-based. The following applies: chlorocebus sabaeus.
Another data set relates to Coxsackievirus B5. Briefly: Antiviral activity against Coxsackie virus type B5 Ohio-1 ATCC VR-29 infected in african green monkey Vero-76 cells assessed as reduction in viral plaque after 3 days by crystal violet staining. Format: functional, organism-based. Conditions: Enterovirus B, Ohio-1 ATCC VR-29, Vero 76, 72 h. The essentials:
(§3)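 Vero-76 monolayers (2×10^5 cells/well) infected for 2 h at 50–100 PFU/well. Unadsorbed virus removed. D-MEM with 1% inactivated FBS, 0.75% methylcellulose and serial compound dilutions added. Incubation at 37 °C for 3 days (CVB-5, HSV-1) or 5 days (RSV). Fixed and stained with 50% ethanol/0.8% crystal violet, then plaques counted. EC50 by linear regression versus untreated controls.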

The test system of a further data set is Poliovirus 1. The data set can be described thus: Antiviral activity against Polio virus type 1 strain sabin ATCC VR-1562 infected in african green monkey Vero-76 cells assessed as reduction in viral plaque after 2 days by crystal violet staining. It counts as functional, cell-based, Human poliovirus 1 strain Sabin. The following applies: Enterovirus C, ATCC VR-1562, Vero 76, 48 h.

Another data set has as its system Vaccinia virus. The data set can be described thus: Antiviral activity against Vaccinia virus Elstree-Lister ATCC VR-1549 infected in african green monkey Vero-76 cells assessed as reduction in viral plaque after 3 days by crystal violet staining. It counts as functional, organism-based. Conditions: Orthopoxvirus vaccinia, Elstree-Lister ATCC VR-1549, Vero 76, 72 h.

Data set [7] concerns Mammalian orthoreovirus 1. Briefly: Antiviral activity against Reovirus 1 3651 ATCC VR-214 infected in BHK21 cells assessed as inhibition of virus-induced cytopathogenicity after 3 to 4 days by MTT assay. Format: functional, organism-based. The following applies: Mammalian orthoreovirus 1, 3651 ATCC VR-214, BHK-21. The essentials: as §2
The nature of data set [8]: Antiviral activity against Human respiratory syncytial virus A2 ATCC VR-1540 infected in african green monkey Vero-76 cells assessed as reduction in viral plaque after 5 days by crystal violet staining. Format: functional, cell-based. The following applies: ATCC VR-1540, Vero 76, 120 h. The essentials:
as §3

Data set [9] relates to Vesicular stomatitis Indiana virus. The data set can be described thus: Antiviral activity against Vesicular stomatitis virus indiana ATCC VR-1540 infected in african green monkey Vero-76 cells assessed as reduction in viral plaque after 2 days by crystal violet staining. Format: functional, organism-based. Conditions: ATCC VR-1540, Vero 76, 48 h.
The test system of the next data set is Human alphaherpesvirus 1. The data set can be described thus: Antiviral activity against Herpes simplex virus type 1 KOS ATCC VR-1493 infected in african green monkey Vero-76 cells assessed as reduction in viral plaque after 3 days by crystal violet staining. It counts as functional, organism-based. The following applies: Human alphaherpesvirus 1, KOS ATCC VR1493, Vero 76, 72 h. The essentials:
as §3

Molecules are shown by their SMILES.

The CC50 is the concentration that lowers cell viability or growth by half. The EC50 is the midpoint of the concentration-response curve. Regarding `COc1ccc(-c2nc3cc(C(C)=O)ccc3[nH]2)c(OC)c1`, in data set [1], half-maximal cytotoxicity (CC50 at 96 h) was put at 50 µM. For the same molecule, the EC50 is over 50 µM in [2]; 21 µM in data set [4]; over 50 µM with Yellow fever virus; over 100 µM with Coxsackievirus B5; over 100 µM with Poliovirus 1; over 100 µM in the data set on Vaccinia virus. The CC50 in data set [3] is 73 µM; in data set [5], 50 µM; in data set [6] it was over 100 µM.
In data set [1], `C/C(=N\O)c1ccc2[nH]c(-c3ccc(Cl)cc3)nc2c1` displayed a 50% cytotoxic concentration (CC50) at 96 h of 20 µM. Moreover, the EC50 in [2] was over 20 µM; in data set [4], 18 µM; in the data set on Yellow fever virus, over 33 µM. Besides, the CC50 in data set [3] was 37 µM; in data set [5], 33 µM.
On to `C/C(=N\NC(N)=S)c1ccc2[nH]c(-c3ccc(C(F)(F)F)cc3)nc2c1`, for which the CC50 at 96 h in data set [1] worked out at 2 µM. Moreover, the EC50 in [2] was over 2 µM; in data set [4], over 1.8 µM; in the data set with Yellow fever virus, over 5 µM; in the data set with Coxsackievirus B5 it was over 22 µM; with Poliovirus 1, over 22 µM. Further, the CC50 is 5 µM in data set [3], 5 µM in data set [5] and 22 µM in data set [6].
Consider `C/C(=N\NC(N)=O)c1ccc2c(c1)nc(-c1ccccc1)n2C1CCCCC1`, for which the CC50 in data set [3], in [5] and in data set [6] was over 100 µM throughout. For the same molecule, the EC50 (in [4]; with Yellow fever virus; in data set [7]; in the data set with Coxsackievirus B5; with Poliovirus 1; in data set [8]) was over 100 µM each time. In addition, the EC50 (in [9]; in the data set on Vaccinia virus; in the data set with Human alphaherpesvirus 1) was over 100 µM in each case.
Turning to `CC(=O)c1ccc2[nH]c(-c3ccccc3)nc2c1`, the CC50 in [3], in data set [5] and in data set [6] was over 100 µM in each case. In addition, the EC50 in [4] is 100 µM; in the data set on Yellow fever virus it was over 100 µM; in data set [7], over 100 µM; in the data set with Coxsackievirus B5, over 100 µM; with Poliovirus 1, over 100 µM; in [8], over 100 µM. Further, the EC50 (in data set [9]; in the data set on Vaccinia virus; in the data set with Human alphaherpesvirus 1) was over 100 µM throughout.
As for `C/C(=N\NC(N)=O)c1ccc2[nH]c(-c3ccccc3)nc2c1`, the CC50 in data set [3], in data set [5] and in data set [6] was over 100 µM each time. Besides, the EC50 in data set [4] is 50 µM; with Yellow fever virus, over 100 µM; in data set [7] it was over 100 µM; in the data set on Coxsackievirus B5 it was over 100 µM; in the data set with Poliovirus 1 it was over 100 µM; in data set [8], over 100 µM. In addition, the EC50 (in [9]; in the data set on Vaccinia virus; in the data set with Human alphaherpesvirus 1) was over 100 µM each time.
As to `C/C(=N\NC(N)=O)c1ccc2[nH]c(-c3ccc(C(F)(F)F)cc3)nc2c1`, the CC50 in [3], in [5] and in data set [6] was over 100 µM each time. Further, the EC50 in [4] was 45 µM; in the data set on Yellow fever virus, over 100 µM; in data set [7], over 100 µM; with Coxsackievirus B5, over 100 µM; in the data set with Poliovirus 1, over 100 µM; in [8] it was over 100 µM. In addition, the EC50 (in [9]; in the data set with Vaccinia virus; in the data set on Human alphaherpesvirus 1) was over 100 µM in each case.
For the molecule `COc1ccc(-c2nc3cc(C(C)=O)ccc3[nH]2)cc1`, in data set [1], the 50% cytotoxic concentration (CC50) at 96 h amounted to 24 µM. The half-maximal effective concentration (EC50) in data set [2] was over 24 µM; in data set [4] it was over 58 µM; in the data set on Yellow fever virus, over 40 µM; with Coxsackievirus B5, over 100 µM; with Poliovirus 1, over 100 µM; in the data set with Vaccinia virus, over 100 µM. Besides, the cytotoxic concentration (CC50) is 58 µM in data set [3], 40 µM in [5] and over 100 µM in data set [6].
